According to publication PMC11378895 (Asian Journal of Pharmaceutical Sciences, 2024):
Where no end group is shown, it is not given here.

Tests used:
[1] = target: T1, LRG1 (Homo sapiens, UniProt P02750); assay: LRG1 degradation in HK-2 cells; format: cell-based; details: various concentrations, Western blot (Fig. S9)
T1 sequence (P02750 36-347): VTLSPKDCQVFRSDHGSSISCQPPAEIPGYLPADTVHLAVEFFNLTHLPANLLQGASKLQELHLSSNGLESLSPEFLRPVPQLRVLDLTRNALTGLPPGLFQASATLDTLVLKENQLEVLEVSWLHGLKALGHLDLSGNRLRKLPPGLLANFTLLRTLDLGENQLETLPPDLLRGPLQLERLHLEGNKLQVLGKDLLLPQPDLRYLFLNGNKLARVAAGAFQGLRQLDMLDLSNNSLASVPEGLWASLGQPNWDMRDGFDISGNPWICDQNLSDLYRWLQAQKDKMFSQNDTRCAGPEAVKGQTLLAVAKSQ
Method in brief: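 HK-2 cells were seeded at 3 × 10^5 cells per well. After adherence, they were serum-starved 6 h, then treated with test compound at varying concentrations for 12 h. Harvested protein went to Western blot, with LRG1 normalised to GAPDH as internal control.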

[2] = tested on: HK-2 cells; assay: Cellular uptake by flow cytometry and confocal microscopy; format: cell-based, human; details: 10 µM, 1-h and 4-h incubation, flow cytometry, n = 3
Method in brief: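 HK-2 cells in DMEM with 10% FBS at 37 °C and 5% CO2, seeded at 3 × 10^5 cells per well. After adherence, they got medium with 10 µM Cy5-labelled test peptide or control peptide, some with TGF-β, for 1 h or 4 h. Flow cytometry quantified uptake (n = 3). For confocal imaging, the same treatment was followed by fixation and Hoechst 33342 nuclear stain.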

Compound	LRG1 degradation by the constituents (control degradation experiments) [1]	uptake by HK-2 cells compared with control peptide [2]
Nc1cccc2c1CN(C1CCC(=O)NC1=O)C2=O (centres unmarked) [lenalidomide, Lenalidomide]	none of these treatments led to LRG1 degradation	–
ET-Cy5: ET peptide labeled with cyanine dye Cy5 (ESYSAKHRIMLT; also: Cy5 label, position not given here)	–	markedly enhanced than MP-Cy5
